Key:
[1] = biological target: Platelet-activating factor receptor (Mus musculus) (UniProt Q62035); experiment: Oral dose required to inhibit PAF-induced mortality (PAF-Antagonistic activity)in mice by 50%.; type: functional; settings: Mus sp.
Procedure, shortened: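 Male Swiss mice, 22-26 g, in groups of 10. Compound or saline given po (20 mL/kg) 60 min before C18-PAF 100 µg/kg plus propranolol 1 mg/kg by tail vein. ID50 from percent inhibition of mortality versus controls.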

[2] = biological target: Platelet-activating factor receptor (Rattus norvegicus) (UniProt P46002); experiment: Dose required to inhibit PAF-induced hypotension (PAF-Antagonistic activity) in normotensive rats by 50%.; type: functional
Procedure, shortened: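 Male Sprague-Dawley rats, 180-220 g, anesthetized with sodium pentobarbital ip. Carotid blood pressure recorded. Compound given iv in saline (1 mL/kg) via femoral vein 3 min before PAF 0.5 µg/kg iv; vehicle controls. ID50 by linear regression of one curve of at least four doses, each the mean % inhibition from two or more experiments.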

[3] = biological target: Platelet-activating factor receptor (Rattus norvegicus) (UniProt P46002); experiment: In vivo dose administered intravenously to inhibit PAF-induced hypotension (PAF-Antagonistic activity) in normotensive rats by 59%.; type: functional, organism-based

Chain of Platelet-activating factor receptor (Mus musculus) (Q62035 whole entry): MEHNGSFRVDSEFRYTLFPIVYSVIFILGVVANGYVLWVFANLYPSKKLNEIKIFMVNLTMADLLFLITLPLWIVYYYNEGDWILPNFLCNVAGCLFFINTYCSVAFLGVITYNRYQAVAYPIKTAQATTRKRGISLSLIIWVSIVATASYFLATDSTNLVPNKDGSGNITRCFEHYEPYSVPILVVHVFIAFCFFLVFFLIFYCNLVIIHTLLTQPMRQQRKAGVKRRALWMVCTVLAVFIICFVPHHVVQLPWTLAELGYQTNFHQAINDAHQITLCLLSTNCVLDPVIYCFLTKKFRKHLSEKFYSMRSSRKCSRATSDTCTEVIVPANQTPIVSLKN
Chain of Platelet-activating factor receptor (Rattus norvegicus) (P46002 whole entry): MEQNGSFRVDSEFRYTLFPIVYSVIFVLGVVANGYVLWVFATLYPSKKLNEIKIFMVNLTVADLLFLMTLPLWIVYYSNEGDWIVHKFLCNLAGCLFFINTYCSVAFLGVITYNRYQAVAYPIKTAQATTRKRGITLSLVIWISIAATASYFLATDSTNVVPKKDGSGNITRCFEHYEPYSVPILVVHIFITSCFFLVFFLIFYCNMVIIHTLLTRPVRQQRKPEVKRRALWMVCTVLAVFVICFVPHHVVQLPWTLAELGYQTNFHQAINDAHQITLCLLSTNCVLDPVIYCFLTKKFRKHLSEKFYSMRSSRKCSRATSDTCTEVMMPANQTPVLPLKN

SMILES | ID50 [1] [mg/kg] | ID50 [2] [mg/kg] | ID50 [3] [mg/kg]
CN(CC(=O)N1CCN(C(C#N)c2cccnc2)CC1)C(c1ccccc1)c1ccccc1 (configuration not stated) | 4.6 | 0.33 | –
CCCCC(=O)N1CCN(C(C#N)c2cccnc2)CC1 (configuration not stated) | > 50 | 4.3 | –
COc1cc(C(=O)N2CCN(C(=O)c3cccnc3)CC2)cc(OC)c1OC | > 100 | > 5 | –
O=C(c1cccnc1)N1CCN(C(=O)C(c2ccccc2)c2ccccc2)CC1 | – | > 5 | –
O=C(C(c1ccccc1)c1ccccc1)N1CC[N+]([O-])(Cc2cccnc2)CC1 | – | > 5 | –
CN(CC(=O)N1CCN(C(C#N)c2cccnc2)CC1)c1ccccc1 (configuration not stated) | – | 2.2 | –
O=C(C(c1ccccc1)c1ccccc1)N1CCN(Cc2cccnc2)CC1 | – | 2.7 | –
NC(=O)C(c1cccnc1)N1CCN(C(=O)C(c2ccccc2)c2ccccc2)CC1 (configuration not stated) | – | > 5 | –
N#CC(c1cccc([N+](=O)[O-])c1)N1CCN(C(=O)CC(c2ccccc2)c2ccccc2)CC1 (configuration not stated) | > 30 | > 5 | –
CC(C(=O)N1CCN(C(C#N)c2cccnc2)CC1)c1ccccc1 (configuration not stated) | > 50 | 0.26 | –
N#CC(c1ccncc1)N1CCN(C(=O)CC(c2ccccc2)c2ccccc2)CC1 (configuration not stated) | 7.3 | 0.041 | –
N#CC(c1cccnc1)N1CCN(C(=O)Cc2ccccc2)CC1 (configuration not stated) | 50 | 1.5 | –
COc1cc(CCC(=O)N2CCN(C(C#N)c3cccnc3)CC2)cc(OC)c1OC (configuration not stated) | 100 | 2 | –
N#CC(c1cccnc1)N1CCN(CCNC(=O)C(c2ccccc2)c2ccccc2)CC1 (configuration not stated) | 50 | 0.29 | –
N#CC(c1ccncc1)N1CCN(CCNC(c2ccccc2)c2ccccc2)CC1 (configuration not stated) | 29 | – | 5
COc1cc(C(=O)N2CCN(C(C#N)c3ccccn3)CC2)cc(OC)c1OC (configuration not stated) | – | > 5 | –
N#CC(c1cccnc1)N1CCN(CCNC(=O)CC(c2ccccc2)c2ccccc2)CC1 (configuration not stated) | – | 2.2 | –
CCCCCCCCCCCCCCCC(=O)N1CCN(C(C#N)c2cccnc2)CC1 (configuration not stated) | – | > 5 | –
N#CC(CN1CCN(C(=O)C(c2ccccc2)c2ccccc2)CC1)c1cccnc1 (configuration not stated) | – | > 5 | –
Cn1cc(C(C#N)N2CCN(C(=O)CC(c3ccccc3)c3ccccc3)CC2)c2ccccc21 (configuration not stated) | – | > 5 | –

SMILES | ID50 [1] [mg/kg] | ID50 [2] [mg/kg] | ID50 [3] [mg/kg]
N#CC(c1cccnc1)N1CCN(C(=O)CNC(c2ccccc2)c2ccccc2)CC1 (configuration not stated) | 5.9 | 0.023 | –
N#CC(c1cccnc1)N1CCN(C(=O)CNCc2ccccc2)CC1 (configuration not stated) | 50 | 0.8 | –
N#CC(c1cccnc1)N1CCN(C(=O)Cc2cccc3ccccc23)CC1 (configuration not stated) | > 50 | 1.3 | –
N#CC(c1cccnc1)C1CCN(C(=O)CNC(c2ccccc2)c2ccccc2)CC1 (configuration not stated) | 2.6 | 0.03 | –
N#CC(c1cccnc1)N1CCN(C(=O)C(c2ccccc2)c2ccccc2)CC1 (configuration not stated) | 12 | 0.11 | –
CCCCCCCC(=O)N1CCN(C(C#N)c2cccnc2)CC1 (configuration not stated) | 100 | 1.2 | –
CC(c1cccnc1)N1CCN(C(=O)C(c2ccccc2)c2ccccc2)CC1 (configuration not stated) | 100 | 3.6 | –
N#CC(c1cccnc1)N1CCN(C(=S)C(c2ccccc2)c2ccccc2)CC1 (configuration not stated) | > 50 | 0.45 | –
N#CC(c1cccnc1)N1CCN(C(=O)c2ccccc2)CC1 (configuration not stated) | – | > 5 | –
Cc1nnc2n1-c1sc(CCC(=O)N3CCOCC3)cc1C(c1ccccc1Cl)=NC2 | 0.97 | 0.17 | –
N#CC(c1ccncc1)N1CCN(C(=O)CCNC(c2ccccc2)c2ccccc2)CC1 (configuration not stated) | 3.2 | 0.037 | –
Cn1ccc(C(C#N)N2CCN(C(=O)CC(c3ccccc3)c3ccccc3)CC2)c1 (configuration not stated) | – | 4.2 | –
COc1cc(C(=O)N2CCN(C(C#N)c3cccnc3)CC2)cc(OC)c1OC (configuration not stated) | > 100 | 4.4 | –
N#CC(c1ccncc1)N1CCN(C(=O)CC(O)(c2ccccc2)c2ccccc2)CC1 (configuration not stated) | 7.7 | 0.061 | –
COc1cc(CC(=O)N2CCN(C(C#N)c3cccnc3)CC2)cc(OC)c1OC (configuration not stated) | > 50 | 2.5 | –
COc1cc(C(=O)N2CCN(C(=S)c3cccnc3)CC2)cc(OC)c1OC | 100 | > 5 | –
COc1cc(C(=O)N2CCN(C(=O)c3cc(OC)c(OC)c(OC)c3)CC2)cc(OC)c1OC | > 100 | 4.7 | –
N#CC(c1cccnc1)N1CCN(C(=O)CNc2cccc3ccccc23)CC1 (configuration not stated) | – | 2.5 | –
CC(C(=O)N1CCN(C(C#N)c2cccnc2)CC1)(c1ccccc1)c1ccccc1 (configuration not stated) | > 30 | 0.14 | –
N#CC(c1ccncc1)N1CCN(C(=O)CNC(=O)C(c2ccccc2)c2ccccc2)CC1 (configuration not stated) | > 20 | 0.47 | –

From ChEMBL document CHEMBL1125344, “(Pyridylcyanomethyl)piperazines as orally active PAF antagonists” (J Med Chem, 1992)
